# A selection: hits, their analogues and other compounds. The true share with any hit is near 1.5%.
# CCR6 antagonist = antagonists of human CCR6 receptor; P51684; CHO-K1 CCR6 PathHunter beta-arrestin, luminescence, CCL20-stimulated; inhibition, % at 20 µM; 340,000 tested, 0.49% active; AID 493098;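 active = compounds whose inhibition of the agonist-driven luminescence signal at 20 µM reaches about 50%, limit read from the data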;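 note: cells stimulated with CCL20 at 14 nM final; plate controls were DMSO with CCL20 for no effect and DMSO without agonist for full effect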
# HTR2A ag = activates the mouse 5-HT2A serotonin receptor; P35363; CHO-K1 mHTR2A beta-arrestin complementation, luminescence; percent of 30 µM serotonin response; AID 624169; 360,000 tested, 0.66% active; activation, % at 7.6 µM;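 active = activation above a run cutoff, the mean activation of all tested compounds plus 3 SD, cut at about 14% in these data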;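 note: 0% = plate median of compound wells and 100% = 30 µM serotonin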
# CXCR6 inh = inhibitors of human CXCR6 receptor. O00574. CHO-K1 PathHunter CXCR6 beta-arrestin, luminescence. inhibition, % at 20 µM. 360,000 tested, 0.36% active. AID 602244; in the data active = inhibition above about 34%, passing the limit was not always enough;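 note: antagonist mode with CXCL16 agonist at 10 nM final; 0% = 10 nM CXCL16 with DMSO and 100% = unstimulated wells without agonist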
# NTR1 ag = agonists of human neurotensin receptor NTR1 | NTR1-U2OS beta-arrestin-GFP spot imaging, agonist mode | activation, % at 20 µM | 330,000 tested, 0.17% active | AID 493036 | P30989;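 active = activation at or above 40% of the spot to cytoplasm intensity ratio, with at least 20 cells analyzed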;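 note: 0% = DMSO without peptide and 100% = 100 nM NTR1 peptide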
# APJ ag = APJ receptor agonism; P35414; CHO-K1 APJ PathHunter beta-arrestin, luminescence; 0% DMSO wells, 100% apelin; activation, % at 20 µM; 330,000 tested, 0.11% active;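 active = activation more than six SD over the plate average, tested at 20 µM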;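 note: 0% = DMSO alone and 100% = apelin-13 at 10 nM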
#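 Incubation: overnight seeding, 90 min compound at 25 °C, 1 h detection; test system: PathHunter CHO-K1 APJ (AGTRL-1) beta-arrestin reporter cells; amount: 1000 cells/well; doses: one dose, 20 µM compound, 1% DMSO; measured by: beta-gal luminescence; measure: agonist-driven arrestin binding to APJ; benchmarks: negative DMSO alone, positive Apelin-13 at 10 nM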
# APJ antagonist = blocks the human apelin receptor APJ; inhibition, % at 20 µM; AID 2521; CHO-K1 APJ beta-arrestin complementation, luminescence; 330,000 tested, 0.32% active; P35414;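 active = inhibition above about 40% at 20 µM, limit read from the data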;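 note: cells challenged with 10 nM apelin-13 agonist together with compound; plate controls were apelin-13 plus DMSO wells for no effect and DMSO wells lacking apelin-13 for full effect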
# MOR ag counter = counter-screen for mouse HTR2A agonists: human mu opioid receptor agonists; shares compounds with HTR2A ag; U2OS OPRM1 beta-arrestin PathHunter, luminescence; DMSO 0%, DAMGO 9.3 µM 100%; activation, % at 9.3 µM; 2,300 tested, 5.3% active; AID 624380;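 active = mean activation above the mean of DMSO-only wells plus 3 SD, cut at about 0.5% in these data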
# Target sequence (P35372 whole entry, looked up): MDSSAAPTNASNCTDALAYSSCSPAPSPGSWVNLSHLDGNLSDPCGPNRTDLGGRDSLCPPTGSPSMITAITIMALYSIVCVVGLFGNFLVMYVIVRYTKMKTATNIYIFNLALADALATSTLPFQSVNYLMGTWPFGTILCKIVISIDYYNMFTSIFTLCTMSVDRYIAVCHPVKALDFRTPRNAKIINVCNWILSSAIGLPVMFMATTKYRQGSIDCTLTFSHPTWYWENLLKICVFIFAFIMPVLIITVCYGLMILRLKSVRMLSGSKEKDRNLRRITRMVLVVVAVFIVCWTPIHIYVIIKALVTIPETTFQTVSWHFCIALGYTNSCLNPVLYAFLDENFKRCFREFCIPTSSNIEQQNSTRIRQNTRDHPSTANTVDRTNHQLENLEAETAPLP
# m5-HT2A ag conf = mouse HTR2A agonism confirmed. shares compounds with HTR2A ag. CHO-K1 PathHunter beta-arrestin recruitment, luminescence; DMSO 0%, 30 µM serotonin 100%. activation, % at 7.6 µM. 2,300 tested, 19% active. AID 624381;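 active = mean activation across triplicates above the hit threshold derived in the original primary screen, cut at about 15% in these data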
# * marks the source's active call; other numbers are inactive results; / = not tested or not shown.
SMILES,CCR6 antagonist,HTR2A ag,CXCR6 inh,NTR1 ag,APJ ag,APJ antagonist,MOR ag counter,m5-HT2A ag conf
CC(C)NC(=O)c1cc(C2CCCCN2S(=O)(=O)c2ccc(F)cc2F)on1 (centres undefined),/,0,2,/,/,/,/,/
O=C1OC(N2CCN(c3ccccn3)CC2)c2ccccc21 (centres undefined),2,15*,0,5,0,0,-1,23*
O=C(c1ccco1)N1CCN(C(=O)c2ccc(CS(=O)c3ccc(Cl)cc3)o2)CC1 (centres undefined),14,15*,0,1,-6,16,-1,-3
CN(C(=O)COC(=O)C1CCN(S(=O)(=O)c2cccs2)CC1)c1ccccc1,14,1,5,0,-4,-2,/,/
CC1CCCCC1NC(=O)CCN1C(=O)C2C3C=CC(C3)C2C1=O (centres undefined),7,-2,-4,1,-1,10,/,/
CN(C)/C=C1/N=C(c2ccccc2)OC1=O,12,-2,0,-1,-2,-3,/,/
CCc1nc2ccc(C(=O)Nc3cccc(OCC(=O)N(C)C)c3)cn2c1N(C)C(=O)c1cccc(OC)c1,/,-1,-5,/,/,/,/,/
O=C1NC[C@H](Cc2ccccc2)N(C[C@H]2CCCN2C[C@H](Cc2ccc(O)cc2)N2C[C@H](Cc3ccc(O)cc3)N(CC3CCCCCC3)C(=O)C2=O)C1=O,14,26*,11,/,/,/,-1,73*
Oc1ccc(C(c2nnnn2CCc2ccccc2)N2CCN(c3nc4ccccc4s3)CC2)cc1 (centres undefined),12,22*,-5,9,-1,-8,-1,-2
Cc1cccc(C)c1NC(=O)CN1C(=O)C2CC=CCC2C1=O (centres undefined),1,-2,-4,0,-4,20,/,/
COc1ccc2c(c1)CCCC21NC(=O)N(CC(=O)NCc2cccs2)C1=O (centres undefined),-2,19*,7,5,1,-11,0,1
CCCN1C(=O)/C(=C\C=C2\N(CC)c3ccccc3C2(C)C)SC1=S,46,-2,19,/,/,/,/,/
Cc1nnc(NC(=O)CSc2nnc(CC(=O)Nc3ccccc3C)n2C)s1,22,2,-1,0,-4,-11,/,/
CCOC(=O)C1CCN(C(=O)Nc2ccccc2Cl)CC1,-15,15*,1,0,4,6,-1,-1
O=C(CCNC(=O)c1ccc(Br)cc1)NNC(=O)C1COc2ccccc2O1 (centres undefined),12,7,-1,-1,-2,-1,/,/
Cc1nn(C)c(Cl)c1CN1CCN(C2CCCC2)C(CCO)C1 (centres undefined),-4,24*,1,-1,0,-19,-1,2
Cc1ccc(-n2cc(CN3CCN(C(=O)c4ncn[nH]4)CC3)c(-c3ccc(F)cc3)n2)cc1,-4,-4,6,4,-4,-11,/,/
CCOC(=O)c1c(NC(=O)c2ccco2)sc2c1CCCC2,-2,6,-2,0,-4,-11,/,/
CCC(=O)Nc1nnc(SCc2cccc(F)c2)s1,12,21*,8,2,-4,0,-1,-5
COc1cccc2c1Oc1ncccc1N(C(=O)CCC(=O)NCc1ccccc1Cl)C2,9,17*,11,0,1,17,0,1
CCc1cccc(C)c1NC(=O)CN(C)C1=NS(=O)(=O)c2ccccc21,8,2,3,-1,-4,-2,/,/
CCOc1ccc(-c2c(C(=O)N/N=C/c3ccc(O)cc3)nnn2-c2nonc2N)cc1,-2,-5,1,10,-4,5,/,/
CC(C)Sc1cc(N2CCOCC2)nc(-c2ccc(Cl)cc2)n1,-11,14*,-2,7,-2,6,0,9
O=C(CSc1n[nH]c(=O)n1C1CC1)Nc1ccccc1,-9,-1,-4,0,2,6,/,/
CCc1ccc[n+](-c2[nH]c(=O)sc2/C=N/N=C(\[O-])c2cccnc2)c1,18,1,2,-1,-1,8,/,/
SMILES,CCR6 antagonist,HTR2A ag,CXCR6 inh,NTR1 ag,APJ ag,APJ antagonist,MOR ag counter,m5-HT2A ag conf
O=C(NC1CCN(C(=O)C2CCCCC2)CC1)c1ccccc1,5,-1,12,0,4,2,/,/
CCCCn1c(SCC(=O)Nc2nnc(C)s2)nnc1-c1ccncc1,7,0,4,-1,-3,0,/,/
COc1ccccc1CNC(=O)CN(c1ccc(C)cc1)S(=O)(=O)c1c(C)noc1C,19,17*,5,1,0,10,-1,-5
Cc1ccc(S(=O)(=O)N/N=C/c2c(F)cccc2Cl)cc1,17,15*,11,2,-5,9,-1,-3
Cc1ccc(CNC(=O)C2CC(=O)OC23CCCC3)c(C)c1 (centres undefined),-5,16*,7,-1,-3,-10,0,1
CO/N=C/NC(=O)NOCc1ncc(C(F)(F)F)cc1Cl,-6,2,-7,0,3,3,/,/
CCc1ccc(CN2CCC(n3nccc3NC(=O)Cc3ccccc3)CC2)o1,3,-9,5,2,-3,20,/,/
CC1CCN(CCCNC(=O)C2CCN(S(=O)(=O)N3CCCCC3)CC2)CC1,-2,1,-12,-1,-1,8,/,/
CN(C)c1ccc(C(=O)c2ccccc2C(=O)O)c(O)c1,2,17*,-5,2,-5,-1,-1,-2
O=C(CN1C(=O)C2CC=CCC2C1=O)Nc1nc2ccccc2s1 (centres undefined),12,16*,-2,0,-3,8,-1,-2
CC(=O)NC(Cc1ccccc1)C(=O)NC1CCN(C(=O)c2cnccn2)CC1 (centres undefined),2,19*,1,-1,-2,-13,0,-2
CSCCC(NC(=O)COc1ccccc1)C(=O)NCc1cccs1 (centres undefined),11,-3,-4,0,8,5,/,/
Cc1cc(C)nc(Sc2ccc(C=O)cc2[N+](=O)[O-])n1,-6,2,-6,3,2,-3,/,/
Cc1ccc2c(cnn2C(=O)CCC(=O)NCc2ccccc2Cl)c1,4,19*,1,2,-2,9,0,-1
CCCCNC(=O)c1nc(-c2ccc(C(F)(F)F)cc2)oc1-c1ccccc1,/,-5,/,/,/,/,/,/
COc1cc2c3nnc(-c4ccccc4)c-3cn(Cc3ccc(F)cc3)c2cc1OC,19,32*,-5,12,1,-1,0,21*
CSc1ccccc1NS(=O)(=O)c1cccc2nonc12,24,7,6,1,-7,27,/,/
COc1ccc(CN2C(=O)c3cccc4cccc(c34)C2c2nc3ccccc3[nH]2)cc1 (centres undefined),/,11,9,/,/,/,/,/

# Screens (PubChem BioAssay)
